Source: ChEMBL document CHEMBL4616673 (J Med Chem, 2020)
Values after ≈ are worked out from the molar mass of the structure shown. Active and inactive are the calls of the source. The calls are words filed in the database; no cut-off is given here.

Experiments:
[1] = system: HCT-116; test: Antiproliferative activity against human HCT116 cells assessed as reduction in cell viability measured after 48 hrs by MTT assay; type: functional, cell-based
[2] = system: K562; test: Antiproliferative activity against human K562 cells assessed as reduction in cell viability measured after 48 hrs by MTT assay; type: functional, cell-based
[3] = Solubility of the compound in PBS; type: physicochemical
[4] = system: Raji; test: Cell cycle arrest in human Raji cells assessed as accumulation at S phase at 0.5 uM measured after 24 hrs by propidium iodide/RNase staining based flow cytometry (reference value: 52%); type: functional
[5] = system: Raji; test: Induction of apoptosis in human Raji cells assessed as live cells at 0.5 uM measured after 48 hrs by Annexin V-FITC staining based flow cytometry (reference value: 96.46 to 96.71 %); type: functional
[6] = system: NAMALVA; test: Antiproliferative activity against human NAMALWA cells assessed as reduction in cell viability measured after 48 hrs by MTT assay; type: functional, cell-based
[7] = system: Raji; test: Antiproliferative activity against human Raji cells assessed as inhibition of cell proliferation at 0.156 to 1.250 uM measured after 48 hrs in presence of uridine by MTT assay; type: functional, cell-based
Method in brief: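 Raji cells (ATCC; 10% FBS medium, 37 °C, 5% CO2) seeded at 2-10 × 10^3 cells/well, grown 24 h, then exposed to compound with or without uridine (500 μM) for 48 h. MTT added for 2-4 h; formazan dissolved in 20% acidified SDS overnight; absorbance read at 570 nm. Mean ± SD.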

[8] = system: Raji; test: Antiproliferative activity against human Raji cells assessed as reduction in cell viability measured after 48 hrs by MTT assay; type: functional, cell-based
[9] = system: Raji; test: Induction of apoptosis in human Raji cells assessed as live cells at 0.25 uM measured after 48 hrs by Annexin V-FITC staining based flow cytometry (reference value: 96.46 to 96.71 %); type: functional
[10] = system: Raji; test: Induction of apoptosis in human Raji cells assessed as necrotic cells at 0.5 uM measured after 48 hrs by Annexin V-FITC staining based flow cytometry (reference value: 0.12 to 0.15 %); type: functional
[11] = system: A549; test: Antiproliferative activity against human A549 cells assessed as reduction in cell viability measured after 48 hrs by MTT assay; type: functional, cell-based
[12] = system: Raji; test: Induction of apoptosis in human Raji cells assessed as live cells at 1 uM measured after 48 hrs by Annexin V-FITC staining based flow cytometry (reference value: 96.46 to 96.71 %); type: functional
[13] = system: MCF7; test: Antiproliferative activity against human MCF7 cells assessed as reduction in cell viability measured after 48 hrs by MTT assay; type: functional, cell-based
[14] = system: HeLa; test: Antiproliferative activity against human HeLa cells assessed as reduction in cell viability measured after 48 hrs by MTT assay; type: functional, cell-based
[15] = system: Raji; test: Induction of mitochondrial membrane potential loss in human Raji cells measured after 48 hrs by TMRM staining based fluorescence assay; type: functional, cell-based
Method in brief: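 Raji cells treated 48 h (CCCP as positive control), washed in PBS. Incubated with TMRM at 100 nM final for 15 min at 37 °C, fluorescence read at ex 510/em 580 nm. Mean ± SD.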

[16] = system: Raji; test: Induction of ROS generation in human Raji cells assessed as increase in ROS level measured after 24 hrs by DHE dye based fluorescence microplate reader assay; type: functional, cell-based
Method in brief: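 Raji cells treated 24 h, harvested, stained with 10 μM DHE in pre-warmed PBS for 15 min in the dark. Fluorescence read on a plate reader at ex 510/em 600 nm. Mean ± SD.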

[17] = system: Raji; test: Induction of apoptosis in human Raji cells assessed as necrotic cells at 1 uM measured after 48 hrs by Annexin V-FITC staining based flow cytometry (reference value: 0.12 to 0.15 %); type: functional
[18] = system: A-375; test: Antiproliferative activity against human A375 cells assessed as reduction in cell viability measured after 48 hrs by MTT assay; type: functional, cell-based
[19] = system: Raji; test: Induction of apoptosis in human Raji cells assessed as necrotic cells at 0.25 uM measured after 48 hrs by Annexin V-FITC staining based flow cytometry (reference value: 0.12 to 0.15 %); type: functional
[20] = system: Raji; test: Induction of apoptosis in human Raji cells assessed as early apoptotic cells at 0.25 uM measured after 48 hrs by Annexin V-FITC staining based flow cytometry (reference value: 2.12 to 2.15 %); type: functional
[21] = system: Raji; test: Induction of apoptosis in human Raji cells assessed as early apoptotic cells at 1 uM measured after 48 hrs by Annexin V-FITC staining based flow cytometry (reference value: 2.12 to 2.15 %); type: functional
[22] = system: Raji; test: Induction of apoptosis in human Raji cells assessed as early apoptotic cells at 0.5 uM measured after 48 hrs by Annexin V-FITC staining based flow cytometry (reference value: 2.12 to 2.15 %); type: functional
[23] = target: Dihydroorotate dehydrogenase (quinone), mitochondrial (Homo sapiens, UniProt Q02127); test: Inhibition of human DHODH using dihydroorotate as substrate and CoQ10 as co-substrate preincubated for 30 mins followed by substrate addition by DCIP coupled microplate reader assay
[24] = Toxicity in NOD-SCID nude mouse xenografted with human Raji cells assessed as induction of liver damage at 10 mg/kg/day, po administered 6 days a week for 3 weeks and measured post last dose by H and E staining based light microscopic analysis; conditions: in vivo
[25] = Stability of the compound in pH 9 buffer assessed as decrease in compound concentration at 0.01 mg/ml measured up to 24 hrs by LC-MS analysis; type: physicochemical; conditions: read-out: Drug degradation
Method in brief: (§1)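 Compound at 0.01 mg/mL final in buffer containing 10% acetonitrile at pH 1.0, 4.5, 6.6, 7.4 or 9.0. Held at 37 °C, sampled at 0, 2, 4, 6, 8, 10, 12 and 24 h. Remaining compound by LC-MS.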

[26] = system: Raji; test: Antitumor activity against human Raji cells xenografted in NOD-SCID nude mouse assessed as tumor growth inhibition at 10 mg/kg/day, po administered 6 days a week for 3 weeks relative to control; type: functional
Method in brief: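 Nude mice given 1 × 10^7 Raji cells s.c. in serum-free medium plus basement membrane matrix. Randomized at 100–200 mm3 tumour volume (n = 6 per group). Oral dosing 6 days/week for 3 weeks. Vehicles: 30 mg/kg/d in 5% NMP/95% PEG400, 10 mg/kg/d in 30% PEG300/70% saline. Volume = ab²/2 every 3 days. TGI from treated vs control volume change, initial to final day.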

[27] = Stability of the compound in pH 1 to 7.4 buffer assessed as decrease in compound concentration at 0.01 mg/ml measured up to 24 hrs by LC-MS analysis; type: physicochemical; conditions: read-out: Drug degradation; method in brief: as §1
[28] = Toxicity in NOD-SCID nude mouse xenografted with human Raji cells assessed as body weight loss at 30 mg/kg/day, po administered 6 days a week for 3 weeks and measured every 3 days during compound dosing; type: organism-based; conditions: in vivo, 10 mg/kg, in the assay text read “10 mg/kg/day” for “30 mg/kg/day”

Dihydroorotate dehydrogenase (quinone), mitochondrial, sequence (Q02127 whole entry): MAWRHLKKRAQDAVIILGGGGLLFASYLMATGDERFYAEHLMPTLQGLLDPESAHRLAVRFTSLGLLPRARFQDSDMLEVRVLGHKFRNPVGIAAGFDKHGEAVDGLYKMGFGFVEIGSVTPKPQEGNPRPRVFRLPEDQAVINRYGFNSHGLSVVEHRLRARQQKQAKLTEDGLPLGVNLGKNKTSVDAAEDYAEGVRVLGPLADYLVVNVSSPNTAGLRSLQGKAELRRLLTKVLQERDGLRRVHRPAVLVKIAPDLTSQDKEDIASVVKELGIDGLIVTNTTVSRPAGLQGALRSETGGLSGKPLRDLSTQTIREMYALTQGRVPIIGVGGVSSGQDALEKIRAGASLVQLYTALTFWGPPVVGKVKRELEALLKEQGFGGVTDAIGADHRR

Molecule COc1cccc(-c2c(F)cc(-n3nnc4c3C(=O)c3ccccc3C4=O)cc2F)c1 has an IC50 ([1]; Homo sapiens, HCT-116, 48 h) of 600 nM, an IC50 ([2]; Homo sapiens, K562, 48 h) of 340 nM and a solubility [3] of 21.4 µg/mL (≈ 51.3 µM). The Activity [4] was 77.98%, the Activity [5] was 91.11% and the IC50 ([6]; Homo sapiens, NAMALVA, 48 h) was 1040 nM. The inhibition [7] was “inactive”, the IC50 ([8]; Homo sapiens, Raji, 48 h) was 480 nM and the Activity [9] was 91.81%. It also gave an Activity [10] of 0.36%, an IC50 ([11]; Homo sapiens, A549, 48 h) of 2250 nM and an Activity [12] of 90.1%. The IC50 ([13]; Homo sapiens, MCF7, 48 h) was greater than 10000 nM, the IC50 ([14]; Homo sapiens, HeLa, 48 h) was greater than 10000 nM and the Activity [15] was “Dose-dependent effect”. For the same molecule, the Activity [16] was “Dose-dependent effect”, the Activity [17] was 0.39% and the IC50 ([18]; Homo sapiens, A-375, 48 h) was 40 nM. For the same molecule, the Activity [19] was 0.5%, the Activity [20] was 3.58% and the Activity [21] was 4.24%. It also gave an Activity [22] of 3.43% and an IC50 [23] of 9 nM.
For Cc1c(-c2ccc(-c3ccccc3F)cc2)nc2ccc(F)cc2c1C(=O)O [BREQUINAR], the Activity [24] was “Toxic”, the IC50 ([1]; hct-116) was 4120 nM and the IC50 ([2]; k562) was 540 nM. For the same molecule, the solubility [3] was 75.2 µg/mL (≈ 200 µM), the degraded at 24 h, 0.01 mg/ml [25] was 75.4% and the Activity [5] was 91.85%. For the same molecule, the IC50 ([6]; namalva) was greater than 10000 nM, the IC50 ([8]; raji) was 2290 nM and the Activity [9] was 93.68%. For the same molecule, the Activity [10] was 0.27%, the IC50 ([11]; a549) was 4100 nM and the Activity [12] was 92.06%. It also gave a TGI [26] of 74%, an IC50 ([13]; mcf7) greater than 10000 nM and a degraded at 24 h, 0.01 mg/ml [27] of 6.3 to 12.1%. It also gave an IC50 ([14]; hela) greater than 10000 nM, an Activity [17] of 0.41% and an IC50 ([18]; a-375) of 590 nM. The Activity [19] was 0.27%, the Activity [20] was 2.42% and the Activity [28] was “Toxic”. For the same molecule, the Activity [21] was 2.48% and the Activity [22] was 3.56%.
